Results on 28 compounds are retold here after ChEMBL document CHEMBL1148367, “Novel azapeptide inhibitors of hepatitis C virus serine protease” (J Med Chem, 2004).

*1 amine or outer side, *2 acyl side, *3 side chain or, on linkers, in order; H or OH if unused. Where a SMILES comes first, the peptide text is derived from it. [ ]: non-standard residue; d: D form. The star is where a group is joined. NH(1S-phenylpropyl) = CC[C@H](N*)c1ccccc1; NH(1R-phenylethyl) = C[C@@H](N*)c1ccccc1; NH(1S-phenylethyl) = C[C@H](N*)c1ccccc1; X8 = O=C(N(CC(F)(F)F)N[*:1])[*:2]; Hyp = O=C(O)[C@@H]1C[C@@H](O)CN1; NHPiperonyl = c1cc2c(cc1CN*)OCO2; X12 = CCCN(N*)C(=O)NN(C)c1ccccc1; X5 = CC(C)CCN(N[*:1])C(=O)[*:2]; azaNva = CCCN(N[*:1])C(=O)[*:2]; AzaAla = CN(N[*:1])C(=O)[*:2]; X10 = CCCN(N*)C(=O)CCc1ccccc1; X3 = C[C@H](N*)c1cccc2ccccc12; X9 = CCCCCN(N[*:1])C(=O)[*:2]; NMe(benzyl) = CN(Cc1ccccc1)*; X6 = CCCN(N*)C(=S)NCc1ccccc1; X7 = CCCN(N*)C(=O)OCc1ccccc1; X1 = c1ccc2c(c1)CC[C@@H]2N*; X4 = C[C@H](N*)c1ccc(Br)cc1; X14 = C[C@H](N*)c1nnn[nH]1; X11 = C[C@H](N*)C1CCCCC1; X13 = c1ccc2c(c1)CCN2*; NHBn = c1ccc(CN*)cc1; X2 = CCCN(N*)C(N)=O; Bn = c1ccc(C*)cc1

The term IC50 denotes the concentration that inhibits the measured activity by half.

The target of the first assay is T1, NS3 (Hepatitis C virus, UniProt A3EZJ3). Kind of assay: Inhibitory concentration against Hepatitis C virus NS3 serine protease. More on the design: species or system Hepacivirus hominis. An outline of the steps: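 HCV NS3 serine protease IC50 from the group's in-house protease assay, run as previously described. Each reported value is the mean of at least four determinations.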
T1 sequence (A3EZJ3 whole entry): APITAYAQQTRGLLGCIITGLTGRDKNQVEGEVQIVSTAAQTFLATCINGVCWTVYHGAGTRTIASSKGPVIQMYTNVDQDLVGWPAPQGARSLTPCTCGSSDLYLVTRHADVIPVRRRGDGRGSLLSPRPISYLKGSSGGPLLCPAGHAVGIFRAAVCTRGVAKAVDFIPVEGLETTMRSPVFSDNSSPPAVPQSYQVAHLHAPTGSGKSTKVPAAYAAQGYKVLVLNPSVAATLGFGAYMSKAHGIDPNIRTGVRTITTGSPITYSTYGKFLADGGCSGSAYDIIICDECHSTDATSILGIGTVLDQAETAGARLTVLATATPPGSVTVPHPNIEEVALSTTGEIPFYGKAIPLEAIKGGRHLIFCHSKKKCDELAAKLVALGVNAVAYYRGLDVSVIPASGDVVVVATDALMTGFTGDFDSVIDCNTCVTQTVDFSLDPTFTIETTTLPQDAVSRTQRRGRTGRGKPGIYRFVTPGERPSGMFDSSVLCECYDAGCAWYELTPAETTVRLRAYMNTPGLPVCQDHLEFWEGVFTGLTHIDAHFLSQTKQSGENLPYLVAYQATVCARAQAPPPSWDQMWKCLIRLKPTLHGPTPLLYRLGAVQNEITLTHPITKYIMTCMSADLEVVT
As for Ac-DDIVPC-OH, 43 µM corresponded to half-maximal inhibition (IC50).

A further assay deals with T1, NS3. The assay can be described thus: Inhibitory concentration against Hepatitis C virus serine protease. Also on record: species or system Hepacivirus hominis.
Compound `CCC[C@@H](NC(=O)[C@@H]1C[C@@H](OCc2ccccc2)CN1C(=O)[C@@H](NC(=O)[C@@H](NC(=O)[C@@H](CCC(=O)O)NC(=O)[C@H](CC(=O)O)NC(C)=O)[C@@H](C)CC)C(C)C)C(=O)O` showed an IC50 of 34 µM. `CC[C@H](C)[C@H](NC(=O)[C@@H](CCC(=O)O)NC(=O)[C@H](CC(=O)O)NC(C)=O)C(=O)N[C@H](C(=O)N1C[C@H](OCc2ccccc2)C[C@H]1C(=O)NN(CC(C)C)C(=O)N[C@@H](C)c1ccccc1)C(C)C` yielded an IC50 of 2.4 µM. In the case of `CCC(CC)N(NC(=O)[C@@H]1C[C@@H](OCc2ccccc2)CN1C(=O)[C@@H](NC(=O)[C@@H](NC(=O)[C@@H](CCC(=O)O)NC(=O)[C@H](CC(=O)O)NC(C)=O)[C@@H](C)CC)C(C)C)C(=O)N[C@@H](C)c1ccccc1`, the IC50 is 4.1 µM. `CCCCN(NC(=O)[C@@H]1C[C@@H](OCc2ccccc2)CN1C(=O)[C@@H](NC(=O)[C@@H](NC(=O)[C@@H](CCC(=O)O)NC(=O)[C@H](CC(=O)O)NC(C)=O)[C@@H](C)CC)C(C)C)C(=O)N[C@@H](C)c1ccccc1` had an IC50 of 0.099 µM.

In turn, `CC[C@H](C)[C@H](NC(=O)[C@@H](CCC(=O)O)NC(=O)[C@H](CC(=O)O)NC(C)=O)C(=O)N[C@H](C(=O)N1C[C@H](OCc2ccccc2)C[C@H]1C(=O)NN(CC)C(=O)N[C@@H](C)c1ccccc1)C(C)C` yielded an IC50 of 0.085 µM.

`CCC[C@H](NC(=O)[C@@H]1C[C@@H](OCc2ccccc2)CN1C(=O)[C@@H](NC(=O)[C@@H](NC(=O)[C@@H](CCC(=O)O)NC(=O)[C@H](CC(=O)O)NC(C)=O)[C@@H](C)CC)C(C)C)C(N)=O`: the IC50 worked out at 26 µM. Compound `CCC[C@H](NC(=O)[C@@H]1C[C@@H](OCc2ccccc2)CN1C(=O)[C@@H](NC(=O)[C@@H](NC(=O)[C@@H](CCC(=O)O)NC(=O)[C@H](CC(=O)O)NC(C)=O)[C@@H](C)CC)C(C)C)C(=O)O` had an IC50 of 0.6 µM. In turn, `CCCN(NC(=O)[C@@H]1C[C@@H](OCc2ccccc2)CN1C(=O)[C@@H](NC(=O)[C@@H](NC(=O)[C@@H](CCC(=O)O)NC(=O)[C@H](CC(=O)O)NC(C)=O)[C@@H](C)CC)C(C)C)C(N)=O` (Ac-D[dE]IV[Hyp](Bn)-X2) showed an IC50 of 17.5 µM. In the case of `CCCN(NC(=O)[C@@H]1C[C@@H](OCc2ccccc2)CN1C(=O)[C@@H](NC(=O)[C@@H](NC(=O)[C@@H](CCC(=O)O)NC(=O)[C@H](CC(=O)O)NC(C)=O)[C@@H](C)CC)C(C)C)C(=S)NCc1ccccc1` (Ac-D[dE]IV[Hyp](Bn)-X6), inhibition was half-maximal at 4.2 µM (IC50).

Consider `CCCN(NC(=O)[C@@H]1C[C@@H](OCc2ccccc2)CN1C(=O)[C@@H](NC(=O)[C@@H](NC(=O)[C@@H](CCC(=O)O)NC(=O)[C@H](CC(=O)O)NC(C)=O)[C@@H](C)CC)C(C)C)C(=O)OCc1ccccc1` (Ac-D[dE]IV[Hyp](Bn)-X7), for which the IC50 was 0.8 µM.

`CCCN(NC(=O)[C@@H]1C[C@@H](OCc2ccccc2)CN1C(=O)[C@@H](NC(=O)[C@@H](NC(=O)[C@@H](CCC(=O)O)NC(=O)[C@H](CC(=O)O)NC(C)=O)[C@@H](C)CC)C(C)C)C(=O)CCc1ccccc1` (Ac-D[dE]IV[Hyp](Bn)-X10) displayed an IC50 of 0.71 µM. The compound `CCCN(NC(=O)[C@@H]1C[C@@H](OCc2ccccc2)CN1C(=O)[C@@H](NC(=O)[C@@H](NC(=O)[C@@H](CCC(=O)O)NC(=O)[C@H](CC(=O)O)NC(C)=O)[C@@H](C)CC)C(C)C)C(=O)NN(C)c1ccccc1` (Ac-D[dE]IV[Hyp](Bn)-X12) gave an IC50 of 0.48 µM.

For the compound `CC[C@H](C)[C@H](NC(=O)[C@@H](CCC(=O)O)NC(=O)[C@H](CC(=O)O)NC(C)=O)C(=O)N[C@H](C(=O)N1C[C@H](OCc2ccccc2)C[C@H]1C(=O)NN(C)C(=O)N[C@@H](C)c1ccccc1)C(C)C` (Ac-D[dE]IV[Hyp](Bn)[AzaAla]-{NH(1S-phenylethyl)}), the IC50 came to 0.43 µM. On the same count and under the same terms, then `CC[C@H](C)[C@H](NC(=O)[C@@H](CCC(=O)O)NC(=O)[C@H](CC(=O)O)NC(C)=O)C(=O)N[C@H](C(=O)N1C[C@H](OCc2ccccc2)C[C@H]1C(=O)NN(CCC(C)C)C(=O)N[C@@H](C)c1ccccc1)C(C)C` (Ac-D[dE]IV[Hyp](Bn)[X5]-{NH(1S-phenylethyl)}), with 5.7 µM; and `CC[C@H](C)[C@H](NC(=O)[C@@H](CCC(=O)O)NC(=O)[C@H](CC(=O)O)NC(C)=O)C(=O)N[C@H](C(=O)N1C[C@H](OCc2ccccc2)C[C@H]1C(=O)NN(CC(F)(F)F)C(=O)N[C@@H](C)c1ccccc1)C(C)C` (Ac-D[dE]IV[Hyp](Bn)[X8]-{NH(1S-phenylethyl)}), with 0.34 µM. Compound `CCCCCN(NC(=O)[C@@H]1C[C@@H](OCc2ccccc2)CN1C(=O)[C@@H](NC(=O)[C@@H](NC(=O)[C@@H](CCC(=O)O)NC(=O)[C@H](CC(=O)O)NC(C)=O)[C@@H](C)CC)C(C)C)C(=O)N[C@@H](C)c1ccccc1` (Ac-D[dE]IV[Hyp](Bn)[X9]-{NH(1S-phenylethyl)}) returned an IC50 of 0.49 µM. `CCCN(NC(=O)[C@@H]1C[C@@H](OCc2ccccc2)CN1C(=O)[C@@H](NC(=O)[C@@H](NC(=O)[C@@H](CCC(=O)O)NC(=O)[C@H](CC(=O)O)NC(C)=O)[C@@H](C)CC)C(C)C)C(=O)NCc1ccccc1` (Ac-D[dE]IV[Hyp](Bn)[azaNva]-NHBn) returned an IC50 of 0.59 µM.

`CCCN(NC(=O)[C@@H]1C[C@@H](OCc2ccccc2)CN1C(=O)[C@@H](NC(=O)[C@@H](NC(=O)[C@@H](CCC(=O)O)NC(=O)[C@H](CC(=O)O)NC(C)=O)[C@@H](C)CC)C(C)C)C(=O)NCc1ccc2c(c1)OCO2` (Ac-D[dE]IV[Hyp](Bn)[azaNva]-NHPiperonyl): half-maximal inhibition (IC50) was put at 0.5 µM. `CCCN(NC(=O)[C@@H]1C[C@@H](OCc2ccccc2)CN1C(=O)[C@@H](NC(=O)[C@@H](NC(=O)[C@@H](CCC(=O)O)NC(=O)[C@H](CC(=O)O)NC(C)=O)[C@@H](C)CC)C(C)C)C(=O)N[C@H]1CCc2ccccc21` (Ac-D[dE]IV[Hyp](Bn)[azaNva]-X1) came in with an IC50 of 0.1 µM. Same read-out and setting: to `CCCN(NC(=O)[C@@H]1C[C@@H](OCc2ccccc2)CN1C(=O)[C@@H](NC(=O)[C@@H](NC(=O)[C@@H](CCC(=O)O)NC(=O)[C@H](CC(=O)O)NC(C)=O)[C@@H](C)CC)C(C)C)C(=O)N[C@@H](C)c1cccc2ccccc12` (Ac-D[dE]IV[Hyp](Bn)[azaNva]-X3) belongs 0.49 µM; to `CCCN(NC(=O)[C@@H]1C[C@@H](OCc2ccccc2)CN1C(=O)[C@@H](NC(=O)[C@@H](NC(=O)[C@@H](CCC(=O)O)NC(=O)[C@H](CC(=O)O)NC(C)=O)[C@@H](C)CC)C(C)C)C(=O)N[C@@H](C)c1ccc(Br)cc1` (Ac-D[dE]IV[Hyp](Bn)[azaNva]-X4), 0.072 µM.

Consider `CCCN(NC(=O)[C@@H]1C[C@@H](OCc2ccccc2)CN1C(=O)[C@@H](NC(=O)[C@@H](NC(=O)[C@@H](CCC(=O)O)NC(=O)[C@H](CC(=O)O)NC(C)=O)[C@@H](C)CC)C(C)C)C(=O)N[C@@H](C)C1CCCCC1` (Ac-D[dE]IV[Hyp](Bn)[azaNva]-X11), for which the IC50 was 0.42 µM. For `CCCN(NC(=O)[C@@H]1C[C@@H](OCc2ccccc2)CN1C(=O)[C@@H](NC(=O)[C@@H](NC(=O)[C@@H](CCC(=O)O)NC(=O)[C@H](CC(=O)O)NC(C)=O)[C@@H](C)CC)C(C)C)C(=O)N1CCc2ccccc21` (Ac-D[dE]IV[Hyp](Bn)[azaNva]-X13), the IC50 amounted to 4.4 µM. `CCCN(NC(=O)[C@@H]1C[C@@H](OCc2ccccc2)CN1C(=O)[C@@H](NC(=O)[C@@H](NC(=O)[C@@H](CCC(=O)O)NC(=O)[C@H](CC(=O)O)NC(C)=O)[C@@H](C)CC)C(C)C)C(=O)N[C@@H](C)c1nnn[nH]1` (Ac-D[dE]IV[Hyp](Bn)[azaNva]-X14) gave an IC50 of 0.86 µM. Still for that read-out and setting: then `CCCN(NC(=O)[C@@H]1C[C@@H](OCc2ccccc2)CN1C(=O)[C@@H](NC(=O)[C@@H](NC(=O)[C@@H](CCC(=O)O)NC(=O)[C@H](CC(=O)O)NC(C)=O)[C@@H](C)CC)C(C)C)C(=O)N[C@H](C)c1ccccc1` (Ac-D[dE]IV[Hyp](Bn)[azaNva]-{NH(1R-phenylethyl)}), with 4.3 µM; and `CCCN(NC(=O)[C@@H]1C[C@@H](OCc2ccccc2)CN1C(=O)[C@@H](NC(=O)[C@@H](NC(=O)[C@@H](CCC(=O)O)NC(=O)[C@H](CC(=O)O)NC(C)=O)[C@@H](C)CC)C(C)C)C(=O)N[C@@H](CC)c1ccccc1` (Ac-D[dE]IV[Hyp](Bn)[azaNva]-{NH(1S-phenylpropyl)}), with 0.44 µM; and `CCCN(NC(=O)[C@@H]1C[C@@H](OCc2ccccc2)CN1C(=O)[C@@H](NC(=O)[C@@H](NC(=O)[C@@H](CCC(=O)O)NC(=O)[C@H](CC(=O)O)NC(C)=O)[C@@H](C)CC)C(C)C)C(=O)N(C)Cc1ccccc1` (Ac-D[dE]IV[Hyp](Bn)[azaNva]-{NMe(benzyl)}), with 8.4 µM.
